# Keap1-Nrf2 PPI = Keap1-Nrf2 protein-protein interaction inhibitors, primary screen, biochemical, fluorescence polarization, single point; Kelch-like ECH-associated protein 1 (Homo sapiens), Q14145; Keap1 Kelch-Nrf2 peptide fluorescence polarization, 1536-well; inhibition, % at 9.4 µM; 340,000 tested, 0.15% active; AID 504523, 2011; in the data active = inhibition above about 12%;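 note: human Keap1 Kelch domain with fluorescein labeled Nrf2 9mer peptide probe; 0% = neutral control wells and 100% = peptide positive control; higher means more block of Keap1 binding to Nrf2 peptide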
# APOBEC3G inh = APOBEC3G DNA deaminase inhibitors, primary screen, biochemical, fluorescence, single-stranded DNA substrate, uHTS. DNA dC->dU-editing enzyme APOBEC-3G (Homo sapiens), Q9HC16. recombinant A3G, ssDNA deamination FAM/TAMRA fluorescence. inhibition, % at 20 µM. 330,000 tested, 0.28% active;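 active = inhibition of at least 40% at 20 µM, with no more than 30% in the related APOBEC3A deaminase screen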;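 note: plate controls were DMSO wells with A3G for no effect and wells lacking A3G enzyme for full effect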
# Target sequence (Q9HC16 whole entry, looked up): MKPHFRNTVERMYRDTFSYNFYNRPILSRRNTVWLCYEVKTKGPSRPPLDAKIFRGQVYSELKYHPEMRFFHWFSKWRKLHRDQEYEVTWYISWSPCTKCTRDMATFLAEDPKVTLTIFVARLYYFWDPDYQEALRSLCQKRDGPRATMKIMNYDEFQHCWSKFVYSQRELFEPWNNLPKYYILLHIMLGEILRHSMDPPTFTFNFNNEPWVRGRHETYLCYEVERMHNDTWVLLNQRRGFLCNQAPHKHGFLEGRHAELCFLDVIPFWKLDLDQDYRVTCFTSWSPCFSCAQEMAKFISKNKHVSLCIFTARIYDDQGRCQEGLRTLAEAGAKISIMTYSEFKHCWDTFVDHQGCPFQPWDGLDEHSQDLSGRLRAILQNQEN
# C-LANA FP = inhibitors of KSHV C-LANA binding to DNA, primary screen, biochemical, fluorescence polarization, FAM-LBS DNA, MBP-C-LANA, single point. AID 504423, 2011. 340,000 tested, 0.078% active. Kaposi's sarcoma herpesvirus LANA C-terminal domain (residues 932-1162) DNA binding. inhibition, % at 9 µM;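 active = highest replicate inhibition at or above 60% at 9 µM, even if other replicates fall short; inactive = all replicates below 60% inhibition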;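 note: 0% = neutral control wells and 100% = 4 µM acridine orange control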
# APOBEC3A inh = APOBEC3A ssDNA deaminase inhibitors, primary screen, selectivity assay for APOBEC3G inhibitor project, biochemical, FAM/TAMRA oligo cleavage fluorescence; DNA dC->dU-editing enzyme APOBEC-3A (Homo sapiens), P31941; recombinant A3A, FAM/TAMRA ssDNA deamination fluorescence; inhibition, % at 20 µM; 330,000 tested, 0.41% active;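 active = at least 40% inhibition at 20 µM here, with at most 30% in a related deaminase screen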;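 note: plate controls were A3A with DMSO for no effect and wells lacking A3A enzyme for full effect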
# Target sequence (P31941 whole entry, looked up): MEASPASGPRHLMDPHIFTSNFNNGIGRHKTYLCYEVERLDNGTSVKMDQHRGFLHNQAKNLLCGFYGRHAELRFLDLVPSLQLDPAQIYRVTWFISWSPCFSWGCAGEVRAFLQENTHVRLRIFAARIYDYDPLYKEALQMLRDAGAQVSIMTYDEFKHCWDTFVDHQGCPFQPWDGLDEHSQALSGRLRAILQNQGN
# CAL PDZ FP-1 = CAL PDZ peptide-binding inhibitors, primary screen, biochemical, fluorescence polarization, Cer-tagged CAL PDZ, HTS; purified CAL PDZ, TMR-peptide fluorescence polarization, 1 h; inhibition, % at 20 µM; 330,000 tested, 0.02% active;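 active = highest replicate inhibition of at least 40%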;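 note: plate controls were DMSO neutral control wells for no effect and unlabeled competitor peptide control wells for full effect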
#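 Control set: unlabelled peptide and DMSO controls / Material: purified CerCALP PDZ construct / Timing: 1 h incubation at room temperature before polarization reading / Doses: 20 µM, one dose / Detection: fluorescence polarization (mP)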
# CAL PDZ FP-2 = untagged CAL PDZ binding inhibitors, primary screen, biochemical, fluorescence polarization, HTS; Golgi-associated PDZ and coiled-coil motif-containing protein (Homo sapiens), Q9HD26; inhibition, % at 24.9 µM; 300,000 tested, 0.92% active; AID 602252, 2012; purified CAL PDZ, TMR-peptide fluorescence polarization, 1 h;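 active = mean inhibition of at least 30% with at least half of replicates also reaching 30%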;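 note: 0% = DMSO neutral control and 100% = excess unlabeled competitor peptide PRC23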
# * marks the source's active call; other numbers are inactive results; . = not tested or not shown; + = active, no number. Compounds with a hit are over-represented: about 1.7% of the library has one in this group of screens.
SMILES,Keap1-Nrf2 PPI,APOBEC3G inh,C-LANA FP,APOBEC3A inh,CAL PDZ FP-1,CAL PDZ FP-2
O=C(O)c1ccc(CSc2nc3ccccc3c(=O)n2-c2ccccc2)cc1,30.2*,-6.1,28.1,-0.8,-1.4,.
CN(NC(=O)c1ccccc1F)c1ccc([N+](=O)[O-])cn1,0.7,13.5,0.9,5.2,-0.8,54.8*
CCN(CC)CCCNC(=O)c1[nH]c2ccccc2c1Sc1ccc(Cl)cc1,0.5,-8.2,-0.9,-1.0,-3.4,-3.2
COC(=O)c1sc(-c2ccc(Cl)cc2)cc1NC(=O)/C=C/C(=O)O,-1.8,-2.9,2.1,-3.2,-2.5,.
CCOC(=O)CSc1nnc(-c2ccoc2C)n1-c1ccc(C)cc1,-1.7,-1.7,1.9,-3.6,0.5,45.4*
O=S(=O)(/N=C(/c1ccccc1)N1CCOCC1)c1ccc(Br)cc1,-2.0,1.9,-1.6,0.9,-1.8,37.0*
O=C(NCCn1cccn1)C1CCC(=O)N(CCc2ccccc2)C1 (centres undefined),-4.8,-11.2,-0.7,-2.8,-0.4,0.1
COc1ccc(Oc2ncccc2NC(=O)c2cccc(C)c2C)cc1,2.8,-7.0,-0.3,-3.0,-0.4,-6.6
O=C1Nc2ccccc2C1=Nc1ccccc1-c1ccccc1,1.2,.,-1.1,.,-0.4,-5.8
N#Cc1ccccc1Sc1ccccc1N,-2.4,-6.3,-0.9,-2.0,-1.8,.
COc1ccc(OC)c(NC(=O)COC(=O)CCCN=C2NS(=O)(=O)c3ccccc32)c1,-2.2,10.3,2.6,4.0,-2.0,-0.2
Cc1ccc(NC(=O)C2CCN(c3ncnc4c3nc3n4CCCCC3)CC2)nc1,2.5,-0.6,-2.0,-2.2,-1.1,0.6
NC(=NC(=O)c1ccccc1)N1CCN(C(c2ccccc2)c2ccccc2)CC1,-3.7,-9.0,0.4,-2.4,0.3,89.4*
Cc1ccc(C)c(CNS(=O)(=O)c2c(C)[nH]c(C)c2C(=O)N2CCCCC2)c1,4.5,-6.0,-0.1,-3.4,0.1,.
CCOc1cc(C2NN=C(c3ccc(C)cc3)S2)ccc1O (centres undefined),-1.3,.,1.5,.,-1.4,2.9
O=C(O)/C=C/c1ccc(Cn2ccnc2)cc1,3.8,-2.6,0.2,-2.2,-0.8,-2.8
Cc1ccc2[nH]c(=O)c(CN(c3cccc(C)c3C)S(=O)(=O)c3ccccc3)cc2c1,2.2,-7.9,-0.3,-4.0,-3.0,-2.5
CN(CC(=O)Nc1c(Cl)cccc1Cl)C(=O)C1=COCCO1,-1.9,-3.7,0.1,2.2,-0.3,-1.6
CN(CC(=O)Nc1ccccc1Br)C(=O)c1ccc2c(=O)n3c(nc2c1)CCC3,-0.7,-7.5,-0.2,-5.2,-0.7,-2.4
CCN(CC(=O)Nc1c(F)cccc1F)C(=O)CSCC(=O)Nc1ccc(OC)cc1,-6.8,-5.0,-2.8,1.0,-0.5,-2.1
Cc1nnc(SCC(=O)N2CCCC(C(=O)c3ccc(Cl)cc3)C2)o1 (centres undefined),0.5,-7.6,-0.1,-0.1,.,38.5*
Cc1ccc(NC(=O)CN2C(=O)NC3(CCCC3)C2=O)cc1S(=O)(=O)N1CCCCC1,-2.7,-5.2,0.5,-2.5,-1.3,-1.8
Cc1ccccc1C(=O)NC(CC(C)C)C(=O)N1CCN(c2ccccc2)CC1 (centres undefined),0.2,-0.5,-0.9,-0.2,-0.6,34.5*
CCN(CC)S(=O)(=O)c1ccc(O)c(NC(=O)CN2CCc3ccccc3C2)c1,-3.6,-1.9,0.0,-2.9,-1.7,45.3*
COc1ccc(CNC(=O)c2nc(S(=O)(=O)Cc3ccccc3)ncc2Cl)cc1,-45.5,-0.7,-1.0,-0.6,-2.4,0.2
SMILES,Keap1-Nrf2 PPI,APOBEC3G inh,C-LANA FP,APOBEC3A inh,CAL PDZ FP-1,CAL PDZ FP-2
Cc1ccc(SCC(=O)NNC(=O)c2cncc(Br)c2)cc1,-8.9,-5.0,-3.2,-3.6,-0.7,-4.2
Cc1cc(C(=O)COC(=O)c2ccc(N)c([N+](=O)[O-])c2)c(C)n1-c1ccc2c(c1)OCO2,-4.7,-3.1,1.0,4.8,-2.5,-4.6
Cc1ccc(S(=O)(=O)N2CCN(C(=O)/C=C/c3ccccc3)CC2)cc1C,4.3,2.7,2.9,31.3,-0.4,.
O=C(NCc1ccccn1)NC12CC3CC(CC(C3)C1)C2,5.1,-1.5,-0.3,-0.1,-0.4,76.1*
CCOC(=O)N1CCN(c2nc(-c3ccccc3)c3ccccc3n2)CC1,0.4,0.7,-2.8,0.0,-0.7,-1.1
COc1ccc(CCNC(=O)CCSCc2ccccc2F)cc1OC,5.2,-6.3,-1.8,6.1,.,41.4*
Cc1ccc(C)c(NC(=O)CN(C)C(=O)c2ccc3c(=O)n4c(nc3c2)CCC4)c1,1.0,-3.2,1.2,-2.6,-0.9,49.0*
Cc1ccccc1OCc1nc2ccccc2[nH]1,-4.1,-4.8,1.1,-2.7,-0.9,40.5*
Cc1[nH]c(=O)[nH]c(=O)c1/C=C/C(=O)O,-2.6,-2.1,-1.8,4.2,-1.1,69.8*
CCN1C(=O)[C@H]2[C@H]3CN=C(SCC(=O)c4ccccc4)N3[C@@](C)(C(=O)OC)[C@H]2C1=O,3.0,-1.5,-0.8,0.1,0.2,-1.8
COc1ccc(C(CNC(=O)c2ccc(NS(=O)(=O)c3ccc(F)c(C)c3)cc2)N2CCCC2)cc1 (centres undefined),-0.3,.,1.7,.,-2.7,55.4*
Cn1c2c(c(=O)n3ncnc13)CCCC2,-1.8,10.7,2.6,2.0,0.0,48.0*
CCOC(=O)CNc1ccc2c(c1)OCO2,22.1*,-6.2,37.9,-5.7,0.3,0.4
COc1ccc(Cl)cc1S(=O)(=O)N1CCC(C(=O)N2CCOCC2)CC1,5.0,-7.5,0.4,-2.3,-1.5,1.9
Cc1ccc(NC(=O)CCCc2ccccc2)c([N+](=O)[O-])c1,1.0,-7.2,-1.4,-6.0,.,33.5*
CC(=O)c1cccc(NS(=O)(=O)c2ccc(-c3cc(C)no3)s2)c1,2.5,-4.2,1.6,-1.2,0.3,-6.9
Cn1c(NCc2cccnc2)nc2c1c(=O)n(Cc1ccccc1F)c(=O)n2C,-2.9,0.8,2.2,0.7,5.9,+
COc1ccc(OC)c(NC(=O)C(C)N2c3cccc4cccc(c34)S2(=O)=O)c1 (centres undefined),0.8,0.9,-1.4,-4.2,0.3,72.6*
O=C1Nc2cc3c(cc2C1=O)sc1ccccc13,.,-3.5,.,-0.6,.,.
